Broadly, the IC50 is the point on the concentration scale where inhibition reaches its midpoint. Usually bioavailability stands for dose-corrected exposure relative to a reference, in per cent. The low end stands for little systemic uptake, the high end for much systemic uptake. What is called clearance is the rate of elimination divided by the concentration. A lower clearance goes with a low capacity for elimination. As usually defined, the fraction unbound is free concentration divided by total concentration. A higher fraction unbound goes with weak binding.

This note sets out measurements from ChEMBL document CHEMBL1153293, “Discovery and optimization of piperidyl benzamide derivatives as a novel class of 11beta-HSD1 inhibitors” (Bioorg Med Chem Lett, 2009).

In data set [1] the target is T1, Nuclear receptor subfamily 1 group I member 2 (Homo sapiens, UniProt O75469).
T1 sequence (O75469 whole entry): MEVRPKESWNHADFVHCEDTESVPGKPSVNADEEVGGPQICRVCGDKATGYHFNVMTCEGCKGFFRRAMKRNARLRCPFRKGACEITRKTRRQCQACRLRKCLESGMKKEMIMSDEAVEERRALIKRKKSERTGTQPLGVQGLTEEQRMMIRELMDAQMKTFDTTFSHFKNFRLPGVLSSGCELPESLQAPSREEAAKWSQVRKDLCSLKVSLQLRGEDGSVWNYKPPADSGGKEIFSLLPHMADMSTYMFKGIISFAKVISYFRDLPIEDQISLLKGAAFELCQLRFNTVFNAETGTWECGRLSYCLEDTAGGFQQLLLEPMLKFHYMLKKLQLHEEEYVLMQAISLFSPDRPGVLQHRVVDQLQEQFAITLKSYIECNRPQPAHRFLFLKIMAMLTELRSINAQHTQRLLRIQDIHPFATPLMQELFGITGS
As to the kind of experiment: Activity at human PXR receptor transfected in human HepG2 cells assessed as receptor activation at 2 uM by luciferase based reporter gene assay relative to rifampin. The note with it: hepg2, 2 µM. Format: cell-based. In short, it runs like this: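 HepG2 cells transfected with human PXR cDNA and a luciferase reporter construct driven by the CYP3A4 gene. Cells were exposed to test article, and luciferase activity was read by chemiluminescence. Rifampin at 10 µM served as the positive control.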
Background: A reporter such as luciferase makes a cellular process visible.

In a further data set the test system is HeLa. As to the kind of experiment: Cytotoxicity against human HeLa cells. Format: functional, cell-based.
The nature of data set [2]: Metabolic stability in rat liver microsome assessed as compound remaining after 30 mins. Format: ADME. To be noted: liver microsomes, read-out: Stability. (Liver microsomes are vesicles of endoplasmic reticulum, rich in cytochrome P450 enzymes.)
Data set [3] can be described thus: Metabolic stability in human liver microsome assessed as compound remaining after 30 mins. Format: ADME. To be noted: liver microsomes, read-out: Stability.
The nature of data set [4]: Metabolic stability in rat hepatocyte assessed as compound remaining after 90 mins. Format: ADME, cell-based. To be noted: hepatocytes, read-out: Stability.
The nature of data set [5]: Oral bioavailability in rat at 2.0 mg/kg. Format: ADME, organism-based. To be noted: in vivo. In short, it runs like this:
(§1)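 Rats received each compound both iv (0.39, 0.50 or 0.51 mg/kg, depending on compound) and orally at 2.0 mg/kg. Plasma clearance was taken from the iv arm and oral bioavailability (%F) from the po dose.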

Data set [6] in a line: Metabolic stability in human hepatocyte assessed as compound remaining after 90 mins. Format: ADME, cell-based. The note with it: hepatocytes, read-out: Stability.
A short description of data set [7]: Clearance in rat at 0.39 mg/kg, iv. Format: ADME, organism-based. Also on record: dose 0.39 mg/kg, route intravenous. The note with it: in vivo. In short, it runs like this: as §1
A short description of data set [8]: Clearance in rat at 0.51 mg/kg, iv. Format: ADME, organism-based. Also on record: dose 0.51 mg/kg, route intravenous. To be noted: in vivo. In outline: as §1
Data set [9] in a line: Fraction unbound in rat plasma. Format: ADME, cell-free. In short, it runs like this: (§2)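 Unbound fraction (fu) in plasma was measured with a 4 h ultracentrifugation protocol, with samples analyzed by mass spectrometry.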
A short description of data set [10]: Fraction unbound in human plasma. Format: ADME, cell-free. In short, it runs like this: as §2
Data set [11] has as its target T2, 11-beta-hydroxysteroid dehydrogenase 1 (Homo sapiens, UniProt P28845). Briefly: Inhibition of human recombinant 11beta-HSD1 expressed in baculovirus system by scintillation proximity assay. In general terms: In a scintillation proximity assay essentially only radioactivity close to the scintillant gives light.
The target of data set [12] is T2, 11-beta-hydroxysteroid dehydrogenase 1. Briefly: Inhibition of human recombinant 11beta-HSD1 expressed HEK293 cells by scintillation proximity assay in presence of human serum albumin. Format: cell-based.
For data set [13] the target is unchanged. Briefly: Inhibition of human recombinant 11beta-HSD1 expressed HEK293 cells by scintillation proximity assay. Format: cell-based.
Data set [14] is described as follows: Clearance in rat at 0.50 mg/kg, iv. Format: ADME, organism-based. Also on record: dose 0.5 mg/kg, route intravenous. The note with it: in vivo, 0.5 mg/kg. In outline: as §1

A value given as a limit tells only on which side of the number the result lay.

T2 sequence (P28845 whole entry): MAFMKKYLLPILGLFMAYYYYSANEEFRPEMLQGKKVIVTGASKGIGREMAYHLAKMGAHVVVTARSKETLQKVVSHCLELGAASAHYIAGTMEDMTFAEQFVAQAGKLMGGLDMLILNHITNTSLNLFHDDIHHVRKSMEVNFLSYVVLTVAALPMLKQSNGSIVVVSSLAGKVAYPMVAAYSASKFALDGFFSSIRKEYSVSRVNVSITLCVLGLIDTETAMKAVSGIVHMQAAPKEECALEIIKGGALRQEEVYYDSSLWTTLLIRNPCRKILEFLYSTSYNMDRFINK

For the compound `C[C@](O)(c1ccc(C(=O)N(C2CCC(CC(N)=O)CC2)C2CC2)cc1)C(F)(F)F` (mixture of isomers), the Activity in data set [1] amounted to 1%.
Regarding `C[C@](O)(c1ccc(C(=O)N(C2CC2)[C@H]2CC[C@H](CC3(C#N)CC3)CC2)cc1)C(F)(F)F`, half-maximal inhibition with HeLa (IC50) was put at 4 µM. The remaining at 0.5 h in [2] and in data set [3] was greater than 90% each time. Also, the Activity in data set [1] stood at 60%.
As for `CC(C)(C[C@H]1CC[C@H](N(C(=O)c2ccc([C@](C)(O)C(F)(F)F)cc2)C2CC2)CC1)C(N)=O`, the IC50 in the data set with HeLa is greater than 10 µM. The results for the remaining at 1.5 h in data set [4] and in data set [6] were 10% and 84%, respectively. Besides, the remaining at 0.5 h in data set [2] and in data set [3] was greater than 90% throughout. The same compound yielded a bioavailability in [5] of 32%. In [1], the Activity worked out at 4%. Moreover, the clearance in data set [7] is 21.7 mL/min/kg.
For `CC(C)(C#N)C[C@H]1CC[C@H](N(C(=O)c2ccc([C@](C)(O)C(F)(F)F)cc2)C2CC2)CC1`, the remaining at 0.5 h in [2] was 77%; in data set [3], greater than 90%. The Activity in data set [1] is recorded as 60%.
As for `C[C@](O)(c1ccc(C(=O)N(C2CC2)[C@H]2CC[C@H](c3cccnc3)CC2)cc1)C(F)(F)F`, in the data set with HeLa, it took 2.5 µM to reach half-maximal inhibition (IC50).
For the compound `C[C@@](O)(c1ccc(C(=O)N(C2CC2)[C@H]2CC[C@H](CCC(N)=O)CC2)cc1)C(F)(F)F`, the clearance in data set [8] was 50 mL/min/kg. Moreover, in the data set on HeLa, the IC50 was greater than 10 µM. Further, the figures for the remaining at 1.5 h in [4] and in data set [6] were less than 5% and 32%, respectively. In addition, the remaining at 0.5 h in [2] and in data set [3] was greater than 90% throughout. In [5], this compound came in with a bioavailability of 22%. Further, the Activity in [1] stood at 5%.
Regarding `C[C@@](O)(c1ccc(C(=O)N(C2CC2)[C@H]2CC[C@@H](CCC(N)=O)CC2)cc1)C(F)(F)F`, in the data set on HeLa, the concentration for half-maximal inhibition (IC50) was greater than 10 µM. Further, the remaining at 0.5 h is 72% in [2] and greater than 90% in data set [3]. Moreover, the Activity in [1] came to 100%.
For the compound `C[C@@](O)(c1ccc(C(=O)N(C2CC2)[C@H]2CC[C@@H](CC#N)CC2)cc1)C(F)(F)F`, the figures for the remaining at 0.5 h in data set [2] and in [3] were 5% and 70%, respectively. The Activity in [1] is reported as 74%.
Compound `C[C@](O)(c1ccc(C(=O)N(C2CC2)[C@H]2CC[C@H](CCC#N)CC2)cc1)C(F)(F)F` registered an IC50 with HeLa greater than 10 µM. In addition, in [3], the remaining at 0.5 h is greater than 90%. For the same compound, the Activity in data set [1] came out at 30%.
`C[C@](O)(c1ccc(C(=O)N(C2CC2)[C@H]2CC[C@H](CC3(C(N)=O)CC3)CC2)cc1)C(F)(F)F`: the half-inhibitory concentration (IC50) with HeLa was determined as 8 µM. Further, the fraction unbound in data set [9] is 0.048; in data set [10], 0.12. Besides, the results for the remaining at 1.5 h in data set [4] and in [6] were 73% and greater than 90%, respectively. For the same compound, the remaining at 0.5 h in data set [2] and in [3] was greater than 90% each time. Also, the Activity in data set [1] worked out at 6.5%.
Turning to `C[C@](O)(c1ccc(C(=O)N(C2CC2)[C@H]2CC[C@@H](CCC#N)CC2)cc1)C(F)(F)F`, the IC50 in the data set with HeLa is greater than 10 µM; in data set [11] it was 0.0028 µM; in data set [12], 0.13 µM; in data set [13], 0.01 µM. Moreover, the remaining at 0.5 h is less than 5% in data set [2] and 64% in data set [3]. Further, the Activity in [1] is reported as 56%.
With `C[C@](O)(c1ccc(C(=O)N(C2CC2)C2CCN(CC3(C#N)CC3)CC2)cc1)C(F)(F)F`, the IC50 in the data set on HeLa was greater than 10 µM. The remaining at 0.5 h in data set [2] is 28%; in data set [3], 86%. Also, the Activity in data set [1] stood at 3%.
`C[C@](O)(c1ccc(C(=O)N(C2CC2)C2CCN(CC3(C(N)=O)CC3)CC2)cc1)C(F)(F)F` yielded a half-inhibitory concentration (IC50) in the data set with HeLa greater than 10 µM. The free fraction (fraction unbound) in data set [9] came out at 0.2; in data set [10] it was 0.48. Also, the remaining at 1.5 h in data set [4] is 69%; in data set [6] it was greater than 90%. Further, the remaining at 0.5 h in data set [2] was 86%; in data set [3], greater than 90%. In addition, the clearance in [14] was 14.8 mL/min/kg. In data set [5], this compound showed a bioavailability of 69%. Further, the Activity in data set [1] came out at 4%.
For the compound `C[C@@](O)(c1ccc(C(=O)N(C2CC2)[C@H]2CC[C@H](CC#N)CC2)cc1)C(F)(F)F`, the remaining at 0.5 h in [2] was 73%; in [3], greater than 90%. For the same compound, the Activity in [1] is reported as 75%.
